Experimental data collected from several papers.
Protocols differ between the studies behind these lines.
Target: Myosin light chain kinase 2, skeletal/cardiac muscle (MYLK2, Homo sapiens, UniProt Q9H1R3)

With `CCS(=O)(=O)c1cc2cc(C[C@](O)(CC(C)(C)c3ccc(F)cc3C(N)=O)C(F)(F)F)[nH]c2cn1` the remaining binding was 98% (cell-free assay; competition with immobilised ligand; 1 µM).
`COc1cc(Cl)c(C(=O)N[C@@H](CN[C@H]2CC[C@@H](N)CC2)Cc2ccc(C#N)cc2)cc1-c1ccc(CN[C@H](C)c2ccc(C)cc2)o1` has a remaining activity of 99% (enzyme activity; inhibitor; 1 µM).
`CC(C)(C)c1nc(-c2cccc(NS(=O)(=O)c3c(F)cccc3F)c2F)c(-c2ccnc(N)n2)s1` gave a remaining activity of 112% (enzyme activity; inhibitor; radiometric; 1 µM).
`COc1cc2ncnc(Nc3ccc(Oc4ccccc4)cc3C)c2cc1OC` has an inhibition of -4% (enzyme activity; inhibitor; 1 µM).
For `N#CCCc1ccc2c(c1)-c1[nH]c3ccc([N+](=O)[O-])cc3c1CC(=O)N2`, the remaining signal was 93.9% (cell-free assay; 0.5 µM).
`CNC(=O)c1cc(Oc2ccc(NC(=O)Nc3ccc(Cl)c(C(F)(F)F)c3)cc2)ccn1` has an inhibition of 16% (enzyme activity; inhibitor; 10 µM).
`Cc1nc(Cc2cccc(C(F)(F)F)c2)sc1-c1ccc(C(N)=O)nc1` has a remaining binding of 77% (cell-free assay; competition with immobilised ligand; 1 µM).
`Cc1ccc(NC(=O)c2ccc(CN3CCN(C)CC3)cc2)cc1Nc1nc(-c2cccnc2)cs1` has a remaining signal of 98.7% (cell-free assay; 0.5 µM).
For `Nc1ncnc2occ(-c3ccc(NC(=O)Nc4cc(C(F)(F)F)ccc4F)cc3)c12`, the remaining activity was 1.4% (enzyme activity; inhibitor; 20 µM).
The inhibition of `CC/C(=N\NC(=O)NCc1cccc(O)c1)c1ccc(O)c(C)c1O` is reported as 6% (enzyme activity; inhibitor; 0.1 µM).
For `COc1cc2c(N3CCN(C(=O)Nc4ccc(OC(C)C)cc4)CC3)ncnc2cc1OCCCN1CCCCC1`, the remaining signal was 101% (cell-free assay; 0.5 µM).
With `CC(C)(O)[C@H]1CC[C@H](Nc2ccc3ncc(-c4cccc(C(F)(F)F)c4)n3n2)CC1` the remaining activity was 96.7% (enzyme activity; inhibitor; 1 µM).
`CCN(CC)CCNC(=O)c1c(C)[nH]c(/C=C2\C(=O)Nc3ccc(F)cc32)c1C` has an inhibition of 37% (enzyme activity; inhibitor; 0.3 µM).
For `O=C(NCc1ncc(C(F)(F)F)cc1Cl)c1ccc2c(c1)C1(CCS(=O)(=O)CC1)[C@H](C1CC1)N2S(=O)(=O)c1ccc(F)cc1`, the remaining binding was 100% (cell-free assay; competition with immobilised ligand; 1 µM).
For `O=C1c2ccccc2-c2n[nH]c3cccc1c23`, the activity vs control was 22.2% (enzyme activity; inhibitor; 0.5 µM).
`CNC(=O)c1ccc(Nc2ncc(C(F)(F)F)c(NCc3nccnc3N(C)S(C)(=O)=O)n2)cc1` gave a remaining binding of 63% (cell-free assay; competition with immobilised ligand; 0.1 µM).
`CCCOc1ccc(OC)c(F)c1C(=O)c1ccc(C(=O)N[C@@H]2CNC[C@H]2NC(=O)c2ccc3[nH]ncc3c2)cc1` gave a remaining activity of 76% (enzyme activity; inhibitor; 10 µM).
`CN(C)C(=O)Cn1cc(-c2nc([C@@](C)(c3ccc(-c4cnc(N)nc4)cc3)C3CC3)no2)cn1` has a remaining binding of 100% (cell-free assay; competition with immobilised ligand; 1 µM).
`Cc1sc(C(=O)NC2COC2)cc1-n1cc(NC(=O)Nc2c(F)cccc2Cl)cn1` gave a remaining activity of 78.7% (enzyme activity; inhibitor; 10 µM).
